Laboratory results reported in ChEMBL document CHEMBL4513216, “Probing the Open Global Health Chemical Diversity Library for Multistage-Active Starting Points for Next-Generation Antimalarials” (ACS Infect Dis, 2020).

Assay: Toxicity liver stage against HepG2, at 10uM
Assay type: cell-based
Parameters: test concentration 10 uM, cell line HepG2-A16-CD81EGFP
Conditions: human, HepG2-A16-CD81EGFP cells; read-out: INHIBITION
Summary of the method: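 Uninfected HepG2-A16-CD81EGFP cells, 3 × 10^3 per well, 1536-well, plated on prespotted compound at 10 μM final, parasite-free screening media added to match infected plates; puromycin 10 μM positive, DMSO 0.5% negative; run in parallel with 48 h PbLuc assay at 37 °C, 5% CO2; viability by CellTiter-Glo luminescence, normalized to controls.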

SMILES | cytotoxicity at 10 µM [%]
Cc1oc(C(=O)O)cc1S(=O)(=O)Nc1cccc(-n2nccc2C)c1 | 4.46
CCn1cnnc1CCNC(=O)CCNC(=O)c1ccccc1F | 4.49
CCCN1CCN(Cc2nc3ccccc3[nH]2)[C@H]2CS(=O)(=O)C[C@H]21 | -137
CCC(C)C(=O)NCc1cccc(N2CCCCC2=O)c1 (stereo not given) | -6.93
Cc1cc(CN2CCN(CC3CC3)[C@@H]3CS(=O)(=O)C[C@@H]32)cc(C)c1O | 2.78
CCNC(=O)[C@@H]1C[C@H](N)CN1C(=O)c1c[nH]c2ccccc12 | -8.34
CC(C)(C)C(=O)N1CCCc2c(cnn2-c2ccccc2)C1 | 7.15
Cc1noc(CCCC(=O)N2CCCC2c2ccsc2)n1 (stereo not given) | -3.02
CC1CCCCN1CCNC(=O)c1ccccc1N1CCOCC1 (stereo not given) | -4.14
COC(=O)c1ccc(N(C(=O)c2cccnc2C)C(C)C)c(C)c1 | -8.58
Cc1cc(C)n(CC2CCCCN2CC(=O)Nc2c(C)n[nH]c2C)n1 (stereo not given) | -1.92
CN(C(=O)c1cccc(OCC(F)F)n1)c1ccc2c(c1)CCO2 | 43
COCC(=O)N1Cc2ccnn2CC(COCCN(C)C)C1 (stereo not given) | 6.82
COc1ccc(NC(=O)CNc2cccc3c2CCCC3)c(OC)c1 | 16.5
CCc1cnc2c(c1Nc1ccc3c(c1)OCO3)c(=O)n(C)c(=O)n2C | 9.06
CCNc1nc2cn(-c3ccc(Cl)cc3)c(=O)c-2c[nH]1 | 7.67
O=C([C@H]1COC[C@H]2CN(c3ncc(F)cn3)C[C@H]21)N1CCOCC1 | -5.58
Cc1cncc(C(=O)N2CCCC(O)(CN(C)C)CC2)c1 (stereo not given) | 6.22
CCC(O)CNc1nccc(-c2ccc(C)nc2C)n1 (stereo not given) | -2.92
CCOc1ccc(Cl)c(C(=O)N2CCCC(c3cc(C)[nH]n3)C2)n1 (stereo not given) | 8.83
CC(C)c1cc(C(=O)NCC2(C(N)=O)CCOCC2)nn1C(C)(C)C | 10.3
O=C(N1CCCCC1)N1CCN(CC(O)c2ccccc2)CC1 (stereo not given) | -7.45

SMILES | cytotoxicity at 10 µM [%]
CC(C)N1CCc2c(c(COc3cncnc3)nn2CC2CC2)C1 | 1.7
CCN(CC(=O)NC)S(=O)(=O)N1CCCCC1 | 1.29
CCC(O)CN1CCN(C(=O)c2ccn(-c3ccccc3)n2)CC1 (stereo not given) | -9.33
CCOC(=O)CSc1nnc([C@@H](N)CC(C)C)o1 | 6.76
COc1ccc(F)cc1C(C)NC(=O)c1nnc(C)s1 (stereo not given) | -0.213
Cc1nc(C)n(CC2CCCN2CCc2ccncc2)n1 (stereo not given) | -7.3
Cc1noc(C(C)C)c1C(=O)NCCN1CCOCC1 | -8.73
CC[C@H](Nc1nc(C(C)C)nc2c1cnn2C)c1ccccc1 | -47.5
CNS(=O)(=O)CCCN1CCN(C(C#N)c2ccccc2)CC1 (stereo not given) | 7.7
O=C(NCC1(O)CCSCC1)c1ccoc1 | -6.61
COc1ccc(-c2cc(C(=O)NCCn3ccnc3)n(C)n2)cc1 | 3.86
COCC(=O)NCC1Cn2nnc(-c3ccoc3)c2CO1 (stereo not given) | 17
Cc1noc(C(C)C)c1C(=O)NS(=O)(=O)c1ccc2c(c1)OCCCO2 | -9.06
CC(C)OC(=O)N1CCCC2(CCC(=O)N(CCc3c[nH]cn3)C2)C1 (stereo not given) | -3.73
Cc1cccnc1C(=O)N1CCCC(c2[nH]ncc2S(C)(=O)=O)C1 (stereo not given) | 7.58
COc1nn(C)cc1C(=O)NCC1(O)CCc2ccccc2C1 (stereo not given) | -6.98
O=C(NC1CCC1)C1=NOC2(CCN(Cc3ccccc3)C2)C1 (stereo not given) | -97.6
COc1ccccc1CCC(=O)N1C[C@H](c2ccccc2)[C@@H](N)C1 | -3.79
Cc1nnc2n1CCN(CCOc1cccc(C#N)c1)C2 | -7.88
CC(C)N1CCC(N2CCOC3(CCCC3)C2)C1=O (stereo not given) | 1.56
O=C(c1ccnnc1)N1CCN2C[C@H](OCc3cccnc3)C[C@H]2C1 | -72.4
CN(Cc1cnn(C)c1)C(=O)Cc1ccc2c(c1)OCCO2 | 2.45

SMILES | cytotoxicity at 10 µM [%]
CS(=O)(=O)c1ccc(O[C@H]2COCCN(Cc3ccncc3)C2)cc1 | -5.33
COc1ccc(Cl)cc1C(=O)N1CCCC(n2nc(C)nc2C)C1 (stereo not given) | -4.53
C=Cn1ncc(CN2CCC(c3ncc(Cl)cc3S(C)(=O)=O)CC2)c1C | 6.29
O=C(CN1CCc2[nH]c3ccccc3c2C1)NCc1ccco1 | -3.04
CN(Cc1nnc(C2CC2)o1)C1CCCN(c2cccnn2)C1 (stereo not given) | -10.7
Cc1nc(CN2CCCN(C(=O)c3cccn3C)CC2)cs1 | -2.06
COc1ccccc1C(=O)NC(C)CC(=O)O (stereo not given) | -2.43
CC(NC(=O)NCCn1ccnc1)c1nncn1C (stereo not given) | -8.92
O=C(NCc1ccc(F)cc1)NCC(O)(c1ccco1)C1CC1 (stereo not given) | -115
O=C(COc1ccc2c(c1)OCC2O)NCc1ccco1 (stereo not given) | 0.878
COc1cccc(OCCc2nc3c(cc2C(N)=O)CCC3)c1 | 7.32
Cc1nn(C)c(N2CCOCC2)c1CNC(C)c1cccs1 (stereo not given) | -1.47
COc1cc(C(=O)NCCc2cccc(C)c2)on1 | 0.572
CN1CCN(C(=O)CCc2cccnc2)c2ccc(F)cc21 | -2.23
CCN(CC)C(=O)c1ccc(CNc2ncc(C#N)cc2Cl)cc1 | 5.87
CC(C)c1nn(C)c(Cl)c1CNCc1ccc2c(c1)OCCO2 | -1.64
CN(Cc1ccc(C#N)cc1)C(=O)c1ccnc(OC2CCC2)c1 | 7.59
COCC(=O)NCc1ccc(-c2ccccc2C(=O)O)cn1 | -1.53
CCN1CCN(C(=O)C(C)N2CCc3cncnc3C2)CC1 (stereo not given) | -10.9
COc1nc2ccccc2cc1CN1CCC(CNS(C)(=O)=O)C1 (stereo not given) | -2.7
CC(=O)N1CCN(c2cc(CCNC(=O)C(C)C)nc(C3CC3)n2)CC1 | -21.3
O=S(=O)(CCc1ccccc1)Cc1nc(C2CC2)no1 | 1.03

SMILES | cytotoxicity at 10 µM [%]
CCn1c(C2CCN(C(=O)c3cc(C4CC4)on3)CC2)nn(C)c1=O | -5.82
C[C@@H]1CN(C(=O)c2c[nH]c(=O)c(Cl)c2)CC[C@@]1(O)C1CCOCC1 | 1.09
COc1c(Br)c(C(=O)NC2CCCCC2)nn1C | 6.94
COc1ncccc1C(=O)N1CC(c2nc(-c3ccccn3)no2)C1 | 3.19
O=C1CC(C(=O)O)C2(CCN(C(=O)Nc3ccccc3Cl)CC2)N1 (stereo not given) | 2.14
Cc1ccc(NC(=O)c2nc3c(s2)CCCN3C(=O)C2CC2)cn1 | 10.5
O=C(CN1CCCC1COc1ccccc1)NCc1ccccn1 (stereo not given) | -0.764
CC(C)CN1CCc2[nH]cnc2C12CCN(C(=O)c1cc[nH]n1)CC2 | 0.363
CN(C)C(=O)CN1CCCC2(CCN(c3ccsc3)C2=O)C1 (stereo not given) | 9.88
COC[C@@]12CCO[C@@H]1CCN(Cc1ccc(C)s1)C2 | -91.9
Cc1nc(C)n(CC2CCCCN2CC(=O)NC(C2CC2)C2CC2)n1 (stereo not given) | -8.61
CN(C)CCN1CC(C(=O)NCc2cccc(-n3cccn3)c2)CC1=O (stereo not given) | -0.0342
CCc1nc(NC2CCCN(C(=O)C3CC3)C2)c2cnn(C)c2n1 (stereo not given) | -1.05
COCC1CC2(CCN(Cc3ccoc3)CC2)CN1C(C)C (stereo not given) | 0.803
CNC(=O)c1cc2c(nc1NCC(C)C)CCN(C)CC2 | -153
COc1cc(C2CC(=O)Nc3c2nc2n3CCCC2)cc(OC)c1O (stereo not given) | -9.59
O=C(C1CC1)N1C[C@H]2CNC[C@@]2(C(=O)NCCCc2ccccc2)C1 | -0.371
CC1(CCNC(=O)NCc2ccsc2)OCCO1 | -6.21
Cc1ccc(CNC(=O)CN2CCN(CCO)CC2)s1 | 9.03
CN(C)C[C@H]1C[C@@H](CO)CN(C(=O)CCc2nc(Cl)n[nH]2)C1 | -3.73
O=C(CCc1ccncc1)N1CCCC(n2cccn2)C1 (stereo not given) | -5.57
c1csc(CN2C[C@H](OCC3CCOCC3)[C@H]3COC[C@H]32)n1 | -3.76

SMILES | cytotoxicity at 10 µM [%]
CN1CC2(CCCN(CCOCc3ccccc3)C2)OC1=O (stereo not given) | -10.4
OCCNc1cc(-c2nccnc2N2CCCC2)c2cc[nH]c2n1 | -7.57
COCCN1CCc2c(cnc(-c3ccccc3)c2C(=O)O)C1 | 2.24
Cc1ccc(-c2nc(C3CCN(C(=O)c4cnn(C)c4)CC3)no2)cn1 | -1.55
CCn1c(CN(C)C)nnc1C1CCN(Cc2ccc(Cl)c(F)c2)CC1 | 3.73
CCN1N=C(C(=O)N2CCCC(c3nc(C)cs3)C2)CCC1=O (stereo not given) | -3.12
CCS(=O)(=O)Nc1ccc2oc(C)c(C(=O)OC)c2c1 | 5.87
O=C(c1ccco1)N1C[C@H]2CCCN(C(=O)c3ccsc3)[C@H]2C1 | 8.36
O=c1ccc(-c2cccs2)nn1CN1CCN(Cc2ccccc2)CC1 | -3.73
CC(=O)N1CCCCCC1C1CCN(c2ncccc2C#N)CC1 (stereo not given) | -7.13
O=C(Cn1ccc2ccccc21)Nc1cc(N2CCCC2)ncn1 | 4.24
COc1ccc2c(c1)C1(CCN(Cc3ccoc3)CC1)N(C)CC2 | -8.04
Cc1cccc(-n2nnnc2C2(NCc3ccco3)CCCCC2)c1 | 6.27
CC(CNC(=O)c1cc(Cl)ccc1F)N1CCCC1 (stereo not given) | -4.43
CN(C)c1nccc(N2CCO[C@H]3CN(Cc4nccn4C)C[C@H]32)n1 | -123
OC1(CN2CCCCC2)CCN(c2nccc(C(F)(F)F)n2)C1 (stereo not given) | -7.07
NC(=O)c1ccc(N2CCCCC2)c(NC(=O)c2ccc(F)cc2Cl)c1 | -4.2
COc1ccccc1CNc1ncnc2c1NC(=O)CN2 | 11.3
CC(C)c1nccn1CCC(=O)NCC(C)(O)c1ccco1 (stereo not given) | 1.23
Cc1cc(NC(=O)C(c2cccc(F)c2)N2CCOCC2)sn1 (stereo not given) | -3.98
Clc1ccc(-c2ccc(C3CNCCO3)nc2)cc1 (stereo not given) | -5.86
O=C(c1csc2nc(-c3ccc(Cl)cc3)cn12)N1CCCC(CO)C1 (stereo not given) | 2.2
